Assays:
[1] = target: Serotonin 2 (5-HT2) receptor (Rattus norvegicus, UniProt P30994+P08909+P14842); test: In vitro antagonistic activity tested against the contraction induced by 5-HT through 5-hydroxytryptamine 2 receptor in rat thoracic aortic strips; format: functional
[2] = target: T1, Adrenergic receptor alpha-1 (Rattus norvegicus, UniProt P15823+P23944+P43140); test: In vitro antagonistic activity tested against the contraction induced by phenylephrine through Alpha-1 adrenergic receptor in rat thoracic aortic strips; format: functional
T1 sequence (P15823 whole entry): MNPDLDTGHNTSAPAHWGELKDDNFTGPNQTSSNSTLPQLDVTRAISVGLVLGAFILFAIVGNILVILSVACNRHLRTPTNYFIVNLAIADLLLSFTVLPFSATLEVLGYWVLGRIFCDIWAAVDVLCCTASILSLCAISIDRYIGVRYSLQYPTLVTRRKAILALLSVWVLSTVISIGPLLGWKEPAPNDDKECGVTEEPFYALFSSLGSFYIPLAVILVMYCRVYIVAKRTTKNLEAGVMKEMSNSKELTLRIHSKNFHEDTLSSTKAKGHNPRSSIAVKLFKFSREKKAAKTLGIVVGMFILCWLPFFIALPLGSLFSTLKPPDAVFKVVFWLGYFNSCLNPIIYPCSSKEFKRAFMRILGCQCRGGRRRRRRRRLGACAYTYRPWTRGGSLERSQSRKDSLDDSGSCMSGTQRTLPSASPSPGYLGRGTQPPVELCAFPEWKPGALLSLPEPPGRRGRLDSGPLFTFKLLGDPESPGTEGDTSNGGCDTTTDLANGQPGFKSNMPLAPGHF
T1 sequence (P23944 whole entry): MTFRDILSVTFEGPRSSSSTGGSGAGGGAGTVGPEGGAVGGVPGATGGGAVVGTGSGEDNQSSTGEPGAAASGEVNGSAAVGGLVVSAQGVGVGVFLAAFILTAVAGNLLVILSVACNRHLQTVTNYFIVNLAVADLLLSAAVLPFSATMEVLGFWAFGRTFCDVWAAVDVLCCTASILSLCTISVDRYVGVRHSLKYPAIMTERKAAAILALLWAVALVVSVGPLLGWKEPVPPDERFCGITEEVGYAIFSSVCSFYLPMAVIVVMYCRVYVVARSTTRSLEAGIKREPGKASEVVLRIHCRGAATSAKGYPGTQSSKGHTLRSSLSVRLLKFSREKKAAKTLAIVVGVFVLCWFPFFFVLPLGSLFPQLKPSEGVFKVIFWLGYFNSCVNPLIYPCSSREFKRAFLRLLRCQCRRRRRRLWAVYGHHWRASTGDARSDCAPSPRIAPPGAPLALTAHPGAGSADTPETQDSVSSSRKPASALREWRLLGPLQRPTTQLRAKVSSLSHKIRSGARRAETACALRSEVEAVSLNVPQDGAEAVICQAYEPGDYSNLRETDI
T1 sequence (P43140 whole entry): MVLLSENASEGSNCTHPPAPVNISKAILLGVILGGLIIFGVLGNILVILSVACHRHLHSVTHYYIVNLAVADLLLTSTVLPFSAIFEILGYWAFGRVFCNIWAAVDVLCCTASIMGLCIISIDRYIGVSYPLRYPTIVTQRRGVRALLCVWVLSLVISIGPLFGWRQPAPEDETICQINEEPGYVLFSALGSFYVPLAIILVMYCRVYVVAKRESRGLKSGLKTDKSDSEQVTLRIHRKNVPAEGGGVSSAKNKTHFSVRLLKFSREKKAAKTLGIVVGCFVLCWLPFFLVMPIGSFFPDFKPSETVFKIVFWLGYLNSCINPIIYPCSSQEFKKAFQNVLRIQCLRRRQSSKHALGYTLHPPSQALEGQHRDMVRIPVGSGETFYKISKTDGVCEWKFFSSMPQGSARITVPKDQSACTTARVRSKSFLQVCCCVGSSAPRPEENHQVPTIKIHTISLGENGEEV
Method in brief: (§1)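 Rat thoracic aortic strips, isometric tension; equilibrated 120 min, primed with 60 mM KCl. Cumulative phenylephrine (0.01-10 μM) curve, wash, 1 h later second cumulative curve with test drug present. pA2 from the concentration-response curves where blockade is competitive (otherwise noncompetitive); single determination.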

[3] = target: T2, Serotonin 2 (5-HT2) receptor (Rattus norvegicus) (UniProt P30994+P08909+P14842); test: In vivo inhibitory activity of 10 mg/kg compound in rats against elevation of BP caused by 5-HT (300 ug/kg, iv) through 5-hydroxytryptamine 2 receptor 1 hr after oral administration; format: functional, organism-based; parameters: dose 10 mg/kg
Method in brief: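 Male SD rats anesthetized with urethane (1 g/kg ip) plus alpha-chloralose (80 mg/kg ip). Carotid arterial catheter to a pressure transducer, venous catheter for injection. After oral drug or vehicle, 5-HT 300 μg/kg iv. The pressor phase following the brief hypotensive phase was measured and expressed as % inhibition, mean ± SEM.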

[4] = target: T3, Adrenergic receptor alpha-1 (Rattus norvegicus) (UniProt P15823+P23944+P43140); test: In vivo inhibitory activity in rats against elevation of blood pressure caused by phenylephrine (30 ug/kg, iv) through Alpha-1 adrenergic receptor, after 1 hr oral administration at dose of 10 mg/kg; format: functional, organism-based; parameters: dose 10 mg/kg
Method in brief: (§2)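 Male SD rats under urethane (1 g/kg ip) and alpha-chloralose (80 mg/kg ip). Blood pressure recorded via carotid catheter and transducer, iv dosing via venous catheter. After oral drug or vehicle, phenylephrine 30 μg/kg iv. The pressor rise was expressed as % inhibition, mean ± SEM.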

[5] = target: T1, Adrenergic receptor alpha-1; test: In vitro antagonistic activity against the contraction induced by phenylephrine through alpha-1 receptor in rat thoracic aortic strips; format: functional; method in brief: as §1
[6] = target: T3, Adrenergic receptor alpha-1 (Rattus norvegicus); test: In vivo inhibitory activity in rats against elevation of blood pressure caused by phenylephrine (30 ug/kg, iv) through alpha-1 receptor after 1 hr of oral administration at the dose of 10 mg/kg; format: functional, organism-based; parameters: dose 10 mg/kg; method in brief: as §2
[7] = target: T2, Serotonin 2 (5-HT2) receptor (Rattus norvegicus); test: In vitro antagonistic activity against the contraction induced by 5-HT through 5-hydroxytryptamine 2 receptor in rat thoracic aortic strips; NC=non competitive antagonism; format: functional; conditions: filed as antagonist
Method in brief: as §1, with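 “5-HT (0.1-100” for “phenylephrine (0.01-10”, “cumulative 5-HT” for “cumulative”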

[8] = target: T3, Adrenergic receptor alpha-1 (Rattus norvegicus); test: In vitro antagonistic activity against the contraction induced by phenylephrine through Alpha-1 adrenergic receptor in rat thoracic aortic strips; NC = non-competitive inhibition; format: functional; method in brief: as §1

T2 sequence (P08909 whole entry, looked up): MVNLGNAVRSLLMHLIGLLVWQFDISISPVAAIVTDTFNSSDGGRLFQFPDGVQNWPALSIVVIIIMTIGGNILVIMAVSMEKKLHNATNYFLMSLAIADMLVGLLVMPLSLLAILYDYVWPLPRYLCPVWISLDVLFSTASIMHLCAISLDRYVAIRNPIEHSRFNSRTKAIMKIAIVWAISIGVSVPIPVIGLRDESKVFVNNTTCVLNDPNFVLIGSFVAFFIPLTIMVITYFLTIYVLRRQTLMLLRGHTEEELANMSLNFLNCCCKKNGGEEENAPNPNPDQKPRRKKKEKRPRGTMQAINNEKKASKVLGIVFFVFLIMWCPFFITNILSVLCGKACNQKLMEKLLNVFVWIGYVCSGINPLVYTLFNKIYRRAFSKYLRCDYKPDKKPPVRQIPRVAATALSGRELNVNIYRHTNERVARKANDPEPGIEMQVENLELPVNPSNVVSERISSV
T2 sequence (P14842 whole entry, looked up): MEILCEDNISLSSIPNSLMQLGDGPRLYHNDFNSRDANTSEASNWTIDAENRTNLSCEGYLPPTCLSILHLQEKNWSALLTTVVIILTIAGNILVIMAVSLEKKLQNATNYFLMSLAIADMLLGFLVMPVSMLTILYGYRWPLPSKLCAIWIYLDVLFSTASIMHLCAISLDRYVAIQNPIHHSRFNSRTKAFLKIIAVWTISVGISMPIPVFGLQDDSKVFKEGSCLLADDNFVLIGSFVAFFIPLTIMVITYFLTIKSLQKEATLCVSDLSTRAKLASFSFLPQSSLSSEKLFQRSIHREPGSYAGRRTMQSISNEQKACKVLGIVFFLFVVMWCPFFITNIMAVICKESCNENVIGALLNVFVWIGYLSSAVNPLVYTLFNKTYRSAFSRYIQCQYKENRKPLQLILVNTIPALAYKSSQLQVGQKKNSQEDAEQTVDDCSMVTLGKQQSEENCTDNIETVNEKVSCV
T2 sequence (P30994 whole entry, looked up): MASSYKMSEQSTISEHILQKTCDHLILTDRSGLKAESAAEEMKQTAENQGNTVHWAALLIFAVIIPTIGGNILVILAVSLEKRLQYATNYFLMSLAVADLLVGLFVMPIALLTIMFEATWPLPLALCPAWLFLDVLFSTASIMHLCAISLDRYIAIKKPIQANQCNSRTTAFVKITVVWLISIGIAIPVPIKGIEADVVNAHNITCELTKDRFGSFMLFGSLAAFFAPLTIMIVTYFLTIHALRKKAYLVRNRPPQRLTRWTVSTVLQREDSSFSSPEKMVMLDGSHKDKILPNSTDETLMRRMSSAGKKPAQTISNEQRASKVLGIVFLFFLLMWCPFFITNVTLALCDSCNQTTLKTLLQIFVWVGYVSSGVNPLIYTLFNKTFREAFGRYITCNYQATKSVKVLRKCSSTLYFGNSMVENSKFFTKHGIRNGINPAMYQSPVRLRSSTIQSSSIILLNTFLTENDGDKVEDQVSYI

| pA2 [1] | pA2 [2] | inhibition [3] | pA2 [5] | pA2 [7] | pA2 [8] | Structure (SMILES) | inhibition [4] | inhibition [6] |
| --- | --- | --- | --- | --- | --- | --- | --- | --- |
| 7.7 | 7.8 |  |  |  |  | O=C(c1ccc(F)cc1)C1CCN(CCCn2nc3n(c2=O)CCCC3)CC1 |  |  |
| 7.1 | < 6 | 93% |  |  |  | O=c1nc2sccn2c(=O)n1CCN1CCC(=C(c2ccc(F)cc2)c2ccc(F)cc2)CC1 | 20% |  |
| 7.2 | 6.6 | 60% |  |  |  | O=c1n(CCN2CCC(=C(c3ccc(F)cc3)c3ccc(F)cc3)CC2)nc2n1CCOC2 | 10% |  |
| 6.8 | 7 | 85% |  |  |  | O=C(c1ccc(F)cc1)C1(O)CCN(CCn2nc3n(c2=O)CCCC3)CC1 | 15% |  |
| 6.7 | 6.3 | 32% |  |  |  | N#CC(=C1CCN(CCn2nc3n(c2=O)CCCC3)CC1)c1ccc(F)cc1 | 2% |  |
| 7.3 | 6.4 | 84% |  |  |  | O=c1n(CCN2CCC(=C(c3ccccc3)c3ccc(F)cc3)CC2)nc2n1CCCCC2 | 7% |  |
| 8.1 | 7.5 |  |  |  |  | O=C(c1ccc(F)cc1)C1CCN(CCn2c(=O)nc3ccccn3c2=O)CC1 |  |  |
| 7.1 |  | 74% | 6.9 |  |  | O=c1n(CCN2CCC(=C(c3ccc(F)cc3)c3ccc(F)cc3)CC2)nc2n1CCC2 |  | 6% |
| 8.5 |  | 90% | 7 |  |  | O=c1n(CCN2CCC(=C(c3ccc(F)cc3)c3ccc(F)cc3)CC2)nc2n1CCCCC2 |  | 3% |
| 7.3 | 7.6 | 72% |  |  |  | O=C(c1ccc(F)cc1)C1(O)CCN(CCCn2nc3n(c2=O)CCCCC3)CC1 |  |  |
|  |  |  |  | Non-competitive antagonist | Non-competitive inhibition | O=C(c1ccc(F)cc1)C1CCN(CCCn2nc3n(c2=O)CCCCC3)CC1 |  |  |
| 8.3 |  | 83% | 6.8 |  |  | O=c1nc2n(c(=O)n1CCN1CCC(=C(c3ccc(F)cc3)c3ccc(F)cc3)CC1)CCC2 | 8% |  |
| 6.8 |  | 41% | 7.2 |  |  | COc1ccc(C(=C2CCN(CCn3nc4n(c3=O)CCCC4)CC2)c2ccc(OC)cc2)cc1 |  | 4% |
| 6.8 | 6.4 | 65% |  |  |  | O=C(c1ccc(F)cc1)C1CCN(CCn2nc3n(c2=O)CCC3)CC1 | 36% |  |
| 6.5 | 7.3 | 78% |  |  |  | O=C(c1ccc(F)cc1)C1CCN(CCCn2c(=O)nc3n(c2=O)CCCC3)CC1 | 53% |  |
|  | 7.8 | 89% |  |  |  | O=c1n(CCN2CCC(=C(c3ccc(F)cc3)c3ccc(F)cc3)CC2)nc2n1CCCO2 | 16% |  |
| 7.8 | 7.5 | 67% |  |  |  | O=c1n(CCN2CCC(=C(c3ccc(F)cc3)c3ccc(F)cc3)CC2)nc2n1CCSC2 | 4% |  |
| 6.8 | 6.8 | 90% |  |  |  | O=C(c1ccc(F)cc1)C1CCN(CCn2nc3n(c2=O)CCCC3)CC1c1ccc(F)cc1 (configuration not stated) | 15% |  |
| 7 | < 6 | 42% |  |  |  | O=c1n(CCN2CCC(=C(c3ccccc3)c3ccccc3)CC2)nc2n1CCCCC2 | 3% |  |
|  |  |  |  | Non-competitive antagonist | Non-competitive inhibition | O=C(c1ccc(F)cc1)C1CCN(CCn2nc3n(c2=O)CCCCC3)CC1 |  |  |
| 7.4 | < 6 | 91% |  |  |  | O=C(c1ccc(F)cc1)C1CCN(CCn2nc3n(c2=O)CCCC3)CC1 | 32% |  |
| 8.3 |  | 93% | 6.8 |  |  | O=c1nc2n(c(=O)n1CCN1CCC(=C(c3ccc(F)cc3)c3ccc(F)cc3)CC1)CCCC2 |  | 12% |
| 7.9 |  | 79% |  |  | Non-competitive inhibition | O=C(c1ccc(F)cc1)C1CCN(CCn2c(=O)nc3sccn3c2=O)CC1 | 50% |  |
| 6.7 | 7.2 | 83% |  |  |  | O=C(c1ccc(F)cc1)C1(O)CCN(CCn2c(=O)nc3n(c2=O)CCCC3)CC1 | 20% |  |
| 7.3 | 7.1 | 67% |  |  |  | O=C(c1ccc(F)cc1)C1CCN(CCn2c(=O)nc3n(c2=O)CCC3)CC1 | 23% |  |
| 7.8 | 6.9 | 78% |  |  |  | O=C(c1ccc(F)cc1)C1CCN(CCn2c(=O)nc3n(c2=O)CCCCC3)CC1 | 15% |  |
| 7.4 | 6.3 | 62% |  |  |  | O=C(c1ccc(F)cc1)C1CCN(CCn2nc3n(c2=O)CCOC3)CC1 | 36% |  |

| Structure (SMILES) | pA2 [1] | pA2 [2] | inhibition [3] | pA2 [5] | pA2 [7] | pA2 [8] | inhibition [4] | inhibition [6] |
| --- | --- | --- | --- | --- | --- | --- | --- | --- |
| O=C(c1ccc(F)cc1)C1(c2ccc(F)cc2)CCN(CCn2nc3n(c2=O)CCCC3)CC1 | 6 | < 6 | 11% |  |  |  | 6% |  |

From ChEMBL document CHEMBL1126018, “Syntheses and 5-HT2 antagonist activity of bicyclic 1,2,4-triazol-3(2H)-one and 1,3,5-triazine-2,4(3H)-dione derivatives” (J Med Chem, 1992)
